Test results taken from ChEMBL document CHEMBL5321236, “Fluoro-labelled sp2-iminoglycolipids with immunomodulatory properties” (Eur J Med Chem, 2023).
Active and inactive are the calls of the source. The calls are words filed in the database; no cut-off is given here.

Assays:
[1] = test system: HBL-100; test: Growth inhibition of human HBL-100 cells measured after 48 hrs by SRB colorimetric assay; format: functional
Procedure, shortened: (§1)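 NCI-based protocol with sulforhodamine B read-out. Seeded 2500 (A549, HBL-100, HeLa, SW1573), 5000 (T-47D, WiDr, SW1573/P-gp) or 7000 (BJ-hTERT) cells/well. Exposed 48 h to serial decimal dilutions, 0.001–100 μM, from 40 mM DMSO stock. GI50 by NCI formulas; mean of three or more experiments ± SD.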

[2] = test system: HeLa; test: Growth inhibition of human HeLa cells measured after 48 hrs by SRB colorimetric assay; format: functional; procedure, shortened: as §1
[3] = test system: WiDr; test: Growth inhibition of human WiDr cells measured after 48 hrs by SRB colorimetric assay; format: functional; procedure, shortened: as §1
[4] = test system: hTERT-BJ; test: Growth inhibition of human hTERT-BJ cells measured after 48 hrs by SRB colorimetric assay; format: functional
Procedure, shortened: (§2)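 NCI-based protocol with sulforhodamine B read-out. Cells grown in RPMI 1640 with 5% FBS and 1 mM glutamine at 37 °C, 5% CO₂. Seeded 2500 (A549, HBL-100, HeLa, SW1573), 5000 (T-47D, WiDr, SW1573/P-gp) or 7000 (BJ-hTERT) cells/well. Exposed 48 h to serial decimal dilutions, 0.001–100 μM, from 40 mM DMSO stock. GI50 by NCI formulas; mean of three or more experiments ± SD.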

[5] = test system: SW1573; test: Growth inhibition of human SW1573 cells measured after 48 hrs in absence of verapamil by SRB colorimetric assay; format: functional; procedure, shortened: as §2
[6] = test system: SW1573; test: Growth inhibition of human SW1573 cells overexpressing P-glycoprotein measured after 48 hrs in absence of verapamil by SRB colorimetric assay; format: functional; procedure, shortened: as §2
[7] = test system: SW1573; test: Growth inhibition of human SW1573 cells measured after 48 hrs in presence of verapamil by SRB colorimetric assay; format: functional; procedure, shortened: as §2
[8] = test system: SW1573; test: Growth inhibition of human SW1573 cells overexpressing P-glycoprotein measured after 48 hrs in presence of verapamil by SRB colorimetric assay; format: functional; procedure, shortened: as §2
[9] = Resistance factor, ratio of GI50 for growth inhibition of human SW1573 cells overexpressing P-glycoprotein measured after 48 hrs in presence of verapamil to GI50 for growth inhibition of human SW1573 cells measured after 48 hrs in presence of verapamil; format: functional
Procedure, shortened: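 SW1573 parental and P-gp-overexpressing cells given 48 h exposure to serial dilutions (0.001–100 μM) in medium containing verapamil at a final 10 μM as P-gp transport inhibitor. SRB read-out, GI50 by NCI formulas. Resistance factor taken as GI50 in SW1573/P-gp divided by GI50 in SW1573.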

[10] = test system: SW1573; test: Inhibition of colony formation in human SW1573 cells assessed as reduction in number of colonies at GI50 concentration measured after 7 days by crystal violet staining based analysis; format: functional, cell-based; settings: time 7.0 day
Procedure, shortened: (§3)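 HeLa and SW1573 seeded at 400 cells/well, dosed next day at GI50/3 and GI50 for the given line. Exposed seven days, fixed in methanol, stained with 0.5% w/v crystal violet. Colonies counted by automatic image segmentation.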

[11] = test system: SW1573; test: Inhibition of colony formation in human SW1573 cells assessed as reduction in number of colonies at one third of GI50 concentration measured after 7 days by crystal violet staining based analysis; format: functional, cell-based; settings: time 7.0 day; procedure, shortened: as §3
[12] = test system: HeLa; test: Induction of apoptosis in human HeLa cells assessed as membrane blebbing at 20 uM measured upto 15 hrs by microscopy based analysis; format: functional, cell-based
Procedure, shortened: (§4)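 HeLa and SW1573 seeded at 100,000 cells/dish. After 24 h, medium switched to phenol-red-free RPMI 1640 and 20 μM added. Label-free holotomographic 3D live imaging of a 236 × 236 μm field, 10–20 cells initially, every 3 min for 15 h. Average dry mass density measured per cell at each cycle; morphology scored against untreated cells.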

[13] = test system: BV-2; test: Antiinflammatory activity in mouse BV-2 cells assessed as reduction of LPS induced nitrites at 10 uM preincubated for 3 hrs followed by LPS stimulation and measured after 24 hrs by Griess method; format: functional, cell-based; settings: time 27.0 hrs
Procedure, shortened: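 Bv.2 microglia at 70% confluence, pre-treated 3 h at 10 μM in serum-free medium, then LPS 200 ng/mL for 24 h. Nitrite in the medium measured by Griess (1% sulphanilamide, 0.1% NEDA in acid), absorbance 548 nm, expressed as fold change over basal. n ≥ 4 independent experiments in triplicate, mean ± SEM.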

[14] = test system: SW1573; test: Induction of morphological changes in human SW1573 cells assessed as increase in average dry mass density at 20 uM measured after 15 hrs by imaging based analysis; format: functional, cell-based; procedure, shortened: as §4
[15] = test system: SW1573; test: Induction of morphological changes in human SW1573 cells assessed as formation of apoptotic bodies at 20 uM measured after 5 hrs by microscopy based analysis; format: functional, cell-based; procedure, shortened: as §4
[16] = test system: SW1573; test: Induction of morphological changes in human SW1573 cells assessed as cell shrinkage at 20 uM measured after 5 hrs by microscopy based analysis; format: functional; procedure, shortened: as §4
[17] = test system: HeLa; test: Induction of morphological changes in human HeLa cells assessed as decrease in cell volume at 20 uM measured after 5 hrs by microscopy based analysis; format: functional; procedure, shortened: as §4
[18] = test system: HeLa; test: Induction of morphological changes in human HeLa cells assessed as cell shrinkage at 20 uM measured after 5 hrs by microscopy based analysis; format: functional; procedure, shortened: as §4
[19] = test system: SW1573; test: Induction of apoptosis in human SW1573 cells assessed as membrane blebbing at 20 uM measured upto 15 hrs by microscopy based analysis; format: functional, cell-based; procedure, shortened: as §4
[20] = test system: HeLa; test: Induction of morphological changes in human HeLa cells assessed as release of cellular content at 20 uM measured after 12 hrs by imaging based analysis; format: functional, cell-based; procedure, shortened: as §4
[21] = test system: HeLa; test: Induction of morphological changes in human HeLa cells assessed as signal transition to necrotic stage at 20 uM measured after 12 hrs by imaging based analysis; format: functional, cell-based; procedure, shortened: as §4
[22] = biological target: Mitogen-activated protein kinase 14 (Mus musculus) (UniProt P47811); test: Inhibition of LPS-stimulated p38 alpha phosphorylation in mouse BV-2 cells at 10 uM measured after 15 to 90 mins by Western blot analysis; format: cell-based; settings: time 15-90 min
Procedure, shortened: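 Bv.2 cells exposed with or without LPS for 15–90 min. Protein extracts run on SDS-PAGE, blotted to PVDF, probed with anti-phospho-p38α MAPK and anti-total p38α MAPK (1:1000), ECL detection. Quantified by densitometry, mean ± SEM, n = 3.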

[23] = test system: HeLa; test: Induction of morphological changes in human HeLa cells at 20 uM measured after 12 hrs by imaging based analysis
[24] = test system: HeLa; test: Induction of morphological changes in human HeLa cells assessed as increase in cell shrinkage at 20 uM measured after 12 hrs by imaging based analysis
[25] = test system: BV-2; test: Protection against LPS induced inflammation in mouse BV-2 cells assessed as decrease in IL1-beta mRNA expression at 10 uM incubated for 24 hrs with LPS stimulation by qRT-PCR analysis
[26] = test system: BV-2; test: Protection against LPS induced inflammation in mouse BV-2 cells assessed as decrease in Tnf-alpha mRNA expression at 10 uM incubated for 24 hrs with LPS stimulation by qRT-PCR analysis

Mitogen-activated protein kinase 14 (Mus musculus), sequence (P47811 whole entry): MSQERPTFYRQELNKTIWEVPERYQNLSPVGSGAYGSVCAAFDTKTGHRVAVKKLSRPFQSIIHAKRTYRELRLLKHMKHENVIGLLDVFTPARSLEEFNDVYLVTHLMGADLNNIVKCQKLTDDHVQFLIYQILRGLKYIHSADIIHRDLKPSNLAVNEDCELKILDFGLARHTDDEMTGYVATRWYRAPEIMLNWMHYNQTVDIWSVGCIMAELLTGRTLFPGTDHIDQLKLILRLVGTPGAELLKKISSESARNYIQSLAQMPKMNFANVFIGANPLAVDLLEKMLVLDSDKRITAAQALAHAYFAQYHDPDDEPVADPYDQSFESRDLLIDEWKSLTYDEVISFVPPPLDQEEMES

SMILES: CCCCCCCCCCCCS(=O)(=O)[C@@H]1[C@H](F)[C@@H](O)[C@H](O)[C@H]2COC(=O)N21
- GI50 [1]: 19 µM
- GI50 [2]: 4.5 µM
- GI50 [3]: 20 µM
- GI50 [4]: 32 µM
- GI50 [5]: 3.3 µM
- GI50 [6]: 5.3 µM
- GI50 [7]: 15 µM
- GI50 [8]: 11 µM
- RatioGI50 [9]: 0.7
- inhibition [10]: Active
- inhibition [11]: Active
- Activity [12]: Active
- Activity [13]: Active
- Activity [14]: Active
- Activity [15]: Active
- Activity [16]: Active
- Activity [17]: Active
- Activity [18]: Active
- Activity [19]: inactive
- Activity [20]: Active
- Activity [21]: Active
- inhibition [22]: inactive
- Activity [23]: Active
- Activity [24]: Active
- Activity [25]: Active
- Activity [26]: Active
